Compound activity: PubChem, The Scripps Research Institute Molecular Screening Center
In the library only some 1.8% were active in any assay of this set; here they are far more common.
NPY2 pot ag = human NPY-Y2 potentiation or agonism, primary screen. hit rate 0.45% among 220,000. P49146. activation, % at 3.6 µM. cells expressing NPY-Y2, potentiator/agonist read-out; in the data active means activation above about 27%;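 further: cells stimulated with NPY near EC25 plus isoproterenol at EC100; 0% = vehicle plus submaximal agonist and 100% = vehicle plus saturating agonist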
Target sequence (P49146 whole entry, looked up): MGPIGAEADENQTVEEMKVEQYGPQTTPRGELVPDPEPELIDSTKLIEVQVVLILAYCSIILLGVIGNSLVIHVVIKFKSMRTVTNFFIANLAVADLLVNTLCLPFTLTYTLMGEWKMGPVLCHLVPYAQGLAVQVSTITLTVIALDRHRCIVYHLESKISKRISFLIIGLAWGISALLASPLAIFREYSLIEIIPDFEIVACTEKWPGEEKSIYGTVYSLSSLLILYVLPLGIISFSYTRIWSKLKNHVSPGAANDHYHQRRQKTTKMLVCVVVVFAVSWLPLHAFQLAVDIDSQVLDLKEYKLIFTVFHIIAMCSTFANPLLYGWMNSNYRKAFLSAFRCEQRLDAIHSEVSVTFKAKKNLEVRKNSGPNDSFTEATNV
NPY Y1 blocker = antagonists of human neuropeptide Y receptor Y1; P25929; inhibition, % at 3.6 µM; HEK293-CNG Y1 cells, membrane potential fluorescence; NPY at EC95, then isoproterenol; hit rate 1% among 200,000;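 active means inhibition above the campaign mean inhibition of all tested compounds plus 3 SD, cut at about 20% in these data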;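 further: 0% = DMSO wells given NPY plus isoproterenol and 100% = isoproterenol alone without NPY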
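Material: Y1- and CNG-channel-expressing HEK293 cells / Probe or stimulus: NPY 25 nM then isoproterenol 1 µM plus Ro 20-1724 25 µM / Doses: 3.6 µM single dose, DMSO 0.4% / Schedule: compound incubation 1 h at room temperature, readout 45 min post-stimulation / Signal: membrane potential fluorescence / Benchmarks: isoproterenol-only wells as full block versus NPY-plus-isoproterenol wells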
NPY1 pot ag = potentiators or agonists of human neuropeptide Y receptor Y1; P25929; NPY-Y1 expressing cells, potentiator/agonist activation; activation, % at 3.6 µM; hit rate 0.37% among 220,000; AID 1304; in the data active means activation above about 33%, passing the limit was not always enough;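 further: cells stimulated with NPY at EC10 then isoproterenol at EC100; 0% = low agonist plus stimulus and 100% = saturating agonist plus stimulus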
NPY-Y2 antag = antagonists of human neuropeptide Y receptor Y2; P49146; NPY-Y2 expressing cells, antagonist mode; inhibition, % at 2.7 µM; hit rate 0.99% among 140,000; AID 793; in the data active means inhibition above about 17%;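 further: 0% = vehicle with agonist challenge and 100% = reference antagonist with challenge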
An asterisk follows results filed as active; nt = no result shown.

SMILES	NPY2 pot ag	NPY Y1 blocker	NPY1 pot ag	NPY-Y2 antag
Cc1ccccc1C(=O)N1CCN(c2ccc(NC(=O)c3ccc4c(c3)OCO4)cc2)CC1	56*	-7	45*	nt
CCOC(=O)C1=NNC2C(=O)N(Cc3ccccc3)C(=O)C12 (configuration not stated)	-2	nt	-17	nt
COc1ccc(N2CCN(C(=O)CSc3nnc(-c4cc5ccccc5cc4O)n3C)CC2)cc1	92*	0	86*	-1
COc1ccc(NC(=O)O/N=C2/CCCc3ccc(OC)cc32)cc1	-4	3	98*	5
CCOc1ccccc1NC(=O)c1ccccc1-c1nc(-c2ccccc2)no1	-40	25*	-80	18*
CC(C)(C)c1cc(C(=O)O)n(Cc2ccc(Cl)cc2Cl)n1	-8	nt	-18	nt
Cn1cc([N+](=O)[O-])c(C(=O)Nc2ccc(-c3nc4ccccc4o3)cc2)n1	14	nt	32	nt
Cc1cc(OCC(O)CNC(C)(C)C)ccc1Cl (configuration not stated)	102*	-14	110*	nt
CCOC(=O)C1(CCOc2ccccc2)CCN(Cc2ccc3c(c2)OCCO3)CC1	-41	21*	-20	nt
Cc1cccc(C)c1Nc1c(-c2ccsc2)nc2ncccn12	59*	-7	46*	-2
COc1ccc(C(=O)Nc2nc3ccccc3s2)cc1OC	6	6	12	nt
COc1ccc(OCc2nc(C#N)c(N3CCN(c4ccc(OC)cc4)CC3)o2)cc1	-19	37*	-23	25*
CC1CCN(CCCOc2ccc(OCc3ccccc3)cc2)CC1	-11	24*	-42	22*
CSc1nc2ccccc2n1CC(=O)Nc1cc(C(F)(F)F)ccc1N1CCOCC1	0	24*	-3	23*
O=C(N/N=C/c1ccccc1)c1sccc1OCc1ccc(F)cc1	-19	1	-12	20*
CCc1ccc(-c2nc(CN3CCC(C(=O)NCc4ccccc4OC)CC3)c(C)o2)cc1	-17	21*	-58	18*
COc1cccc(NC(=O)CC2C(=O)NC3CCCCC3N2C(=O)c2ccc(F)cc2)c1 (configuration not stated)	1	0	-21	2
O=C(/C=C/c1ccc2c(c1)OCO2)N1CCN(c2n[nH]c(=O)[nH]c2=O)CC1	1	nt	8	nt
CCCCN1C(=O)C(NC(C)=O)c2cc(Br)ccc21 (configuration not stated)	-4	27*	14	20*
COC(=O)C(=Cc1ccccc1[N+](=O)[O-])C(=O)OC	-28	nt	-11	nt
O=C(/C=C1\NCC2c3ccccc3CCN2C1=O)c1ccccc1 (configuration not stated)	-9	-1	6	1
CN1CCC(Oc2ccc(Sc3ccccc3)cc2)CC1	8	7	-17	8
COCCCNC(=O)CCCn1c(=O)c2ccccc2n(Cc2cccc([N+](=O)[O-])c2)c1=O	8	0	1	nt
CCOC(=O)N1CCC(NS(=O)(=O)c2ccc(C#N)cc2)CC1	-14	nt	-5	nt
CN(C)/C=C/C(=O)c1cnc(-c2ccccn2)s1	7	0	7	nt
SMILES	NPY2 pot ag	NPY Y1 blocker	NPY1 pot ag	NPY-Y2 antag
CC1CN(c2oc(COc3ccc(Cl)cc3Cl)nc2C#N)CC(C)O1 (configuration not stated)	-2	29*	-17	23*
CCOC(=O)N1CCC2(CC1)C(C#N)=C(N)OC1=C2C(=O)CC(C)C1 (configuration not stated)	-1	1	13	1
COc1ccc(Cc2noc(CN3CCN(C4CCc5ccccc5C4)CC3)n2)cc1OC (configuration not stated)	-22	10	-6	nt
COc1c(Cl)cc(Cl)cc1CNCCNCC(C)O (configuration not stated)	-13	1	1	4
NCCCN1CCOCC1	-11	-3	7	3
CCn1c(-c2ccccc2)ccc(C#N)c1=O	4	7	5	2
Cc1[nH]c2ccccc2c1/C=N/Nc1ccc([N+](=O)[O-])cc1	56*	-15	65*	-9
O=C(c1ccc(S(=O)(=O)N2CCCC2)cc1)N1CCC(CN2C(=O)c3cccc4cccc(c34)C2=O)CC1	-36	nt	18	nt
O=C(C1CCC1)N1CCc2cc(S(=O)(=O)NCC3COc4ccccc4O3)ccc21 (configuration not stated)	-24	24*	-49	20*
COC(=O)C1=C(C)NC2=C(C(=O)CCC2)C1c1cn(Cc2ccc(Cl)cc2Cl)nc1-c1ccccc1 (configuration not stated)	-28	65*	-66	19*
Cc1nc2ccccc2nc1OCc1ccccc1	0	3	0	5
OC(COc1ccc2c(c1)OCO2)CN1CCN(c2ccc(F)cc2)CC1 (configuration not stated)	-15	2	-9	nt
